The list is not random: actives were taken first. Their share in the collection is about 1.8%.
Mot1-301 SUMO: blocks SUMOylation pathway, rescuing yeast Mot1-301 growth. S. cerevisiae Mot1-301 growth rescue, ATP luminescence, 38.5C; percent above DMSO median, 100 means doubled. growth rescue, % at 18.8 µM. hit rate 1% among 320,000. AID 2716;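 active means every valid replicate shows activation above 250% relative to neutral control wells; inactive means the rest, any valid replicate at or below 250%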;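 further: OY570 slx delta 5 strain wells were the positive control but not used for scaling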
Cneo AK release: causes C. neoformans cell lysis | adenylate kinase release luminescence, 4 h; normalised: neutral wells 0, clomiphene wells 100 | lysis activity, % at 15 µM | hit rate 0.2% among 360,000 | AID 651654;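 active means mean lysis activity across replicates of at least 80%, whatever share of replicates individually reach that level; inactive means mean lysis activity below 80%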
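Assay system: log-phase C. neoformans yeast / Quantity: yeast cell density of 5 × 10^6 cells/mL / Medium: fresh YPD growth medium / Compound: single dose / Timing: static 4 h at 37 °C with compound, 1 h detection / Measured by: adenylate kinase release luminescence / Read-out: lysis from increased AK signal / Benchmarks: Clomiphene as positive lysis control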
C2C12 statin: suppression of simvastatin myotoxicity; C2C12 myotubes + simvastatin, ATP luminescence, 48 h; scaled: DMSO 0, geranylgeraniol control 100; rescue of ATP level, % at 7.49 µM; hit rate 0.78% among 330,000;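 active means mean ATP rescue above about 67%, or every replicate alone reaching that limit, limit read from the data, passing the limit was not always enough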;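 further: myotubes were challenged with 10 µM simvastatin during compound exposure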
Efflux pump mplx: blocks antifungal efflux pumps in multiplex yeast assay | S. cerevisiae Candida pump triplex, Nile Red efflux | inhibition, % at 10 µM | hit rate 0.44% among 330,000 | AID 485275;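 active means plate passing quality check with inhibition over a set limit, or well fluorescence over plate mean plus 4 SD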;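 further: Nile Red retained in pooled yeast measured as flow cytometry median fluorescence; 0% = buffer negative control and 100% = Enniatin B positive control; higher means more Nile Red kept so more efflux inhibition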
Mot1 SUMO dose: SUMO pathway inhibitors in yeast Mot1-301 growth; shares compounds with Mot1-301 SUMO; S. cerevisiae Mot1-301 galactose growth, ATP luminescence, 24 h; -100 = growth of slx-deleted rescue strain; growth activity, percent, % at 42 µM; 2,300 tested, under 10 active; AID 493004;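 active means Signal drops as the depositor expects, and the fitted half-maximal dose is no more than ten times the top valid tested dose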;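 further: more negative values mean stronger growth rescue toward the control strain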
Active calls of the source: *; · = no result shown; + = active, no number; [ ] = dose if it differs, or a comment.

SMILES	Mot1-301 SUMO	Cneo AK release	C2C12 statin	Efflux pump mplx	Mot1 SUMO dose
CC(Oc1ccc([N+](=O)[O-])cc1)C(=O)NCCCN1CCOCC1 (centres undefined)	505*	1	-5	0	0
Cc1nnc(NC(=O)c2ccccc2F)s1	-2	1	16	0	·
O=C(c1cccs1)N(C(=O)c1cccs1)c1ccc(Br)cn1	482*	-5	-7	0	-3
Cc1ccc(-c2nnc(SCC#N)n2N)cc1	+	1	-5	0	0
NS(=O)(=O)c1cccc(NC(=O)CSc2nnnn2-c2ccccc2)c1	375*	1	21	0	0
C[C@H]1CCCCO[C@H](CN(C)S(=O)(=O)c2cccs2)[C@@H](C)CN([C@@H](C)CO)C(=O)c2cc(NC(=O)Nc3ccc(F)cc3)ccc2O1	·	-4	-84	·	·
C=CC[N+]1(CC#Cc2ccccc2)CCCC1	393*	·	·	0	0
COc1ccc(S(=O)(=O)N2CCN(C)CC2)cc1NC(=O)c1ccccc1F	46	6	-14	0	·
CC1=CS(=O)(=O)CC1Sc1ncn[nH]1 (centres undefined)	557*	7	·	0	-1
CCOc1cc(/C=C2\SC(=Nc3ccc(F)cc3)N(c3ccc(F)cc3)C2=O)ccc1OCC(=O)O	4	·	·	0	·
CO[C@H]1CC[C@H]2CCOc3ccc(C#N)cc3C(=O)N(C)C[C@@H](C)C(=O)N(C)C[C@H]1O2	·	0	2	·	·
COC(=O)[C@H](Cc1ccccc1)NC(=O)NC(C)CCc1ccccc1 (some centres undefined)	871*	1	-3	0	0
C[C@@H]1CN([C@@H](C)CO)C(=O)c2cccc(NS(=O)(=O)c3cccs3)c2O[C@H]1CN(C)C(=O)Nc1ccc(C(F)(F)F)cc1	·	56	22	·	·
Cc1ccc(C)c(C(C)NC(=O)c2ccncc2)c1 (centres undefined)	752*	-1	1	0	0
O=C(COC(=O)c1ccc([N+](=O)[O-])o1)Nc1ncc(Cl)cc1Cl	848*	·	·	0	-1
O=c1c2ccccc2sn1-c1cccc(Cl)c1	·	-8	-4	·	·
O=C(c1cccc(F)c1)N1CCCCN2[C@H](CO)[C@H](c3ccc(-c4cncnc4)cc3)[C@H]2C1	·	0	9	·	·
CCOC(=O)c1c(C)n(C)c2cc(-c3ccc(C)cc3)c(O)cc12	645*	7	-7	0	0
COC(=O)C[C@H]1CC[C@@H]2[C@H](COC[C@H](O)CN2S(=O)(=O)c2cn(C)cn2)O1	·	-3	-2	·	·
COc1ccc(Cl)cc1NC(=O)CN1CCc2ccccc2C1	3	3	0	0	·
COc1ccc(OCC(O)CN2C(=O)NC(C)(C)C2=O)cc1 (centres undefined)	+	2	121*	0	2
CCN(CC)S(=O)(=O)c1cccc2cc(C(=O)O)c(O)cc12	-7	-1	3	0	·
COc1ccc([N+](=O)[O-])cc1NC(=O)C1CCCN1S(=O)(=O)c1cccs1 (centres undefined)	418*	-1	-3	0	0
CC(C(=O)NCCN1CCOCC1)(c1ccccc1)c1ccccc1	667*	-2	-10	0	0
O=C(Nc1cc(F)ccc1F)C1CCCO1 (centres undefined)	+	·	·	-1	0
SMILES	Mot1-301 SUMO	Cneo AK release	C2C12 statin	Efflux pump mplx	Mot1 SUMO dose
Cc1oc(-c2cccc(Cl)c2)nc1CS(=O)(=O)CC(=O)NCCN1CCCC1	8	1	-10	0	·
CC(=O)N(C(C)=O)c1c(C#N)c(C)n(-c2ccccc2)c1C(=O)c1ccccc1	+	-1	-4	0	-1
O=c1ccc(N=Nc2ccccc2)ccc1O	12	-9	-14	0	·
CCn1nnc(-c2ccccc2NC(=O)c2cnccn2)n1	407*	·	·	0	0
COc1ccc(Cl)cc1NC(=O)C1CCCN(c2cc(C)nc3ncnn23)C1 (centres undefined)	733*	-1	18	0	0
C[C@@H]1CCCCO[C@H](CN(C)C(=O)Nc2ccc3c(c2)OCO3)[C@H](C)CN([C@H](C)CO)C(=O)c2cc(NC(=O)Nc3ccc(C(F)(F)F)cc3)ccc2O1	·	1	·	·	·
O=C(Nc1ccc([N+](=O)[O-])cn1)C1CC1	573*	-1	4	0	1
O=S(=O)(NCC1CCCO1)c1cc(Cl)ccc1Cl (centres undefined)	-5	2	-1	0	·
CCOC(=O)c1cnc2oc3ccccc3n2c1=O	+	-1	-3	0	1
CC(C)=CC(=O)OCc1cc([N+](=O)[O-])cc2c1OCOC2	-2	·	·	0	·
O=C(Nc1ccc(OC(F)(F)F)cc1)c1ccc2ccccc2n1	645*	·	·	0	-1
CN(CCOc1ccc(-c2ccn(S(=O)(=O)c3cccc4ccccc34)n2)cc1)c1ccccn1	643*	-2	31	0	0
Cc1ccccc1NC(=O)COC(=O)c1ccc2c(c1)C(=O)N(CCCN1CCOCC1)C2=O	·	-3	26	·	·
CSc1ccc(Cl)c(C(=O)Nc2ccc(N3CCOCC3)cc2)c1	+	-2	-26	0	0
O=C(c1cc(N2C(=O)C3C4CCC(C4)C3C2=O)ccc1Cl)N1CCN(c2ccccc2)CC1 (centres undefined)	+	·	·	-2	1
COc1ccc(NC(=O)CSc2ccc3nnc(-c4cccnc4)n3n2)cc1OC	93	3	·	0	·
O=C(NCc1cccnc1)Nc1ccccc1	564*	0	-3	0	0
Cc1cc(C)n2c(SCCC(C)C)nnc2n1	-5	3	-3	0	·
Cc1cc(C)c(S(=O)(=O)NCC(c2cccnc2)N2CCN(Cc3ccccc3)CC2)c(C)c1 (centres undefined)	524*	-2	-3	0	0
Cc1ccc(C)c(COC(=O)c2cc([N+](=O)[O-])ccc2N2CCOCC2)c1	6	0	-14	0	·
CCCc1cc(N2CCCC(C(=O)Nc3cc(Cl)ccc3OC)C2)n2ncnc2n1 (centres undefined)	-1	·	·	0	·
COc1ccc(C(=O)Oc2cccc(/C=N/NC(N)=S)c2)cc1	211	·	·	0	·
Clc1cc(Br)ccc1OCCOCCN1CCOCC1	504*	3	-14	0	0
CN(C)S(=O)(=O)N1CCc2ccc(NC(=O)c3ccccc3Cl)cc2C1	7	-3	-9	0	·

Screens (PubChem BioAssay)
